Source: PubChem BioAssay (several laboratories)
Shown are actives, neighbours in structure and some others; about 1.8% of the full set was active somewhere.
EphB4 antag: EphB4-ephrin-B2 interaction antagonists, primary screen, biochemical, TNYL-RAW peptide probe, fluorescence polarization. actives 0.15% (n = 97,000). AID 720, 2007. inhibition, % at 7 µM. EphB4 LBD / TNYL-RAW-Alexa532 peptide. Ephrin type-B receptor 4 (Homo sapiens), P54760;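 active = inhibition above the screen-wide mean inhibition plus 3 SD, cut at about 15% in these data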;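 note: 0% = DMSO wells and 100% = excess unlabeled TNYL-RAW peptide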
PLK1 PBD inh: Plk1 polo box domain binding inhibitors, primary screen, biochemical, fluorescence polarization. Serine/threonine-protein kinase PLK1 (Homo sapiens), P53350. Plk1 PBD phosphopeptide binding. inhibition, %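 (tested at about 20 µM)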. actives 0.13% (n = 97,000); in the data active = inhibition above about 34%, passing the limit was not always enough
Target sequence (P53350 whole entry, looked up, the tested form may be a part): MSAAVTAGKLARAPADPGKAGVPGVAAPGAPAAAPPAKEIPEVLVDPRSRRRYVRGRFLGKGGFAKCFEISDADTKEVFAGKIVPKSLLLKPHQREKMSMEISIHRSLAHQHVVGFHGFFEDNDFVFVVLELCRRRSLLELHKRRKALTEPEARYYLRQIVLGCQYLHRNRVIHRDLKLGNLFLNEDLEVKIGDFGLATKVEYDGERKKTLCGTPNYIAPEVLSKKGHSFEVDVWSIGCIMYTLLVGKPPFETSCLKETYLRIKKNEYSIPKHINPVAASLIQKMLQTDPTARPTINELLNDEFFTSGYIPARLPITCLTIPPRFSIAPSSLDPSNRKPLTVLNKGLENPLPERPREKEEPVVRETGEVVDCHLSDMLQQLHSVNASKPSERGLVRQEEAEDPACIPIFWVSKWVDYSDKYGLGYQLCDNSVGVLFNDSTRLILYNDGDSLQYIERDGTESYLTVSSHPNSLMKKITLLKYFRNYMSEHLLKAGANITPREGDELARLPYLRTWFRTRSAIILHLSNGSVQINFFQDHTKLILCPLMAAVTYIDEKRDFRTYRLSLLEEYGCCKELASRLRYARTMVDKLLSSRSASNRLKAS
LYP act: LYP phosphatase activators, primary screen, biochemical, DiFMUP fluorescence, 2 µM; Tyrosine-protein phosphatase non-receptor type 22 (Homo sapiens), Q9Y2R2; activation, % at 2 µM; recombinant LYP; 0 = plate median, 100 = signal doubled; actives 0.11% (n = 96,000);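 active = activation at 2 µM above a set limit, the mean plus 5 SD, cut at about 37% in these data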
PLK1 inh: human PLK1 kinase inhibitors, primary screen, biochemical, TR-FRET; Serine/threonine-protein kinase PLK1 (Homo sapiens), P53350; recombinant PLK1 kinase, TR-FRET peptide phosphorylation; inhibition, % at 10 µM; actives 0.53% (n = 97,000);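 active = inhibition of 50% or more in the single-concentration screen; inactive = inhibition below 50%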;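 note: 0% = DMSO max control and 100% = H-89 dihydrochloride min control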
LYP inh 2: PTPN22 phosphatase inhibitors, primary screen, biochemical, DiFMUP fluorescence, 2 µM. recombinant LYP catalytic domain. inhibition, % at 2 µM. actives 0.21% (n = 96,000). Tyrosine-protein phosphatase non-receptor type 22 (Homo sapiens), Q9Y2R2;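 active = inhibition at 2 µM at or above a set limit, the screen mean plus 3 SD, cut at about 24% in these data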;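 note: 0% = DMSO with enzyme and 100% = enzyme fully blocked by orthovanadate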
HIV Rev-RRE inh: HIV-1 Rev-RRE binding inhibitors, primary screen, biochemical, FRET, protein-RNA interaction | Rev peptide-RRE RNA binding | actives 0.79% (n = 97,000) | P05866 | inhibition, % at 8 µM;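 active = inhibition above the screen-wide mean plus 3 SD, cut at about 35% in these data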;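 note: 0% = median DMSO wells and 100% = median Neomycin B control wells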
Target sequence (P05866 whole entry, looked up): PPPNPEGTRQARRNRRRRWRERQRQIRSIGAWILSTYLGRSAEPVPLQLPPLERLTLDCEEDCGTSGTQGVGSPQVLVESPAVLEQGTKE
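Test system: Cy5-tagged RRE RNA duplex with fluorescein-tagged Rev peptide; Probe or stimulus: labelled Rev peptide; Schedule: 5 min preincubation and 15 min binding, 25 °C; Signal: FRET fluorescence readout; Evaluation: % inhibition from 671/540 nm acceptor-to-donor ratio, scaled between controls; Control set: DMSO and neomycin B.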
Numbers without * were called inactive; . = not tested or not shown; [ ] = another dose, or the depositor's remark.

SMILES | EphB4 antag | PLK1 PBD inh | LYP act | PLK1 inh | LYP inh 2 | HIV Rev-RRE inh
C=CCn1c(NCCO)nc2c1c(=O)n(C)c(=O)n2C | -5.2 | -2.9 | 2.9 | -17.7 | -6.5 | 56.0*
COc1ccc(Br)cc1C1NC(=O)NC(C)=C1C(=O)N(C)C (stereo not drawn) | 4.5 | 10.5 | -0.9 | -8.7 | 0.8 | 10.5
O=C(Nc1ccc(F)cc1)N(Cc1ccco1)Cc1cc2cc3c(cc2[nH]c1=O)OCO3 | 2.1 | 19.3 | -0.7 | -7.0 | -2.7 | 36.8*
CC(=O)Nc1cc(OC(C)=O)c2nonc2c1OC(C)=O | 10.2 | 53.6* | 11.2 | 4.6 | -12.4 | 4.7
COCCn1c(CN2CCN(c3cccc(Cl)c3)CC2)nc2c1c(=O)n(C)c(=O)n2C | -5.3 | 28.1 | 1.0 | -5.8 | -0.9 | -1.2
CCOC(=O)c1ccc2c(c1)N(CC)/C(=C\C=C1/SC(=S)N(CC)C1=O)N2CC | -16.4 | -130.4 | -0.2 | -10.5 | 0.1 | 133.3*[fluorescence artefact?]
CC(C)OC(=O)CN1C(=O)S/C(=C/c2ccc(N3CCCCC3)o2)C1=O | -1.9 | -326.6 | -6.4 | -13.7 | 4.9 | 136.2*[fluorescence artefact?]
CCCc1cc(-n2ccnc2)n2c(nc3ccccc32)c1C#N | -8.2 | -161.3 | -2.8 | -4.2 | -0.4 | 117.5*[fluorescence artefact?]
CC(=O)Cc1nsc(NC(=O)c2cc(-c3ccccc3Cl)oc2C)n1 | 2.5 | -1.1 | 1.2 | 5.7 | -1.8 | 0.9
CCOc1ccc(/C=N/n2c(SC)nnc2-c2ccccc2)cc1OCC | 2.3 | 1.6 | -7.8 | -4.7 | 10.0 | 5.7
O=C(c1ccc(COc2ccccc2Cl)o1)N1CCN(Cc2ccc3c(c2)OCO3)CC1 | 17.8* | 3.8 | 0.8 | -3.6 | -3.3 | 7.2
COCc1c(C(=O)N2CCN(c3ccc(C(F)(F)F)cn3)CC2)oc2ccccc12 | 3.9 | 14.3 | -6.4 | -7.3 | 9.5 | 8.6
CSc1cccc(-n2c(C)cc(C(N)=O)c2C)c1 | 15.5* | -7.3 | 3.4 | -0.5 | -6.5 | 7.9
Cc1cc(-n2ccnc2)n2c(nc3ccccc32)c1C#N | -5.7 | -6.6 | -2.7 | -7.9 | 3.1 | 21.2
O=C(Nc1nc2n(n1)C(c1ccccc1)C=C(c1ccccc1)N2)c1ccco1 (stereo not drawn) | -7.3 | -18.0 | 13.9 | -9.3 | -16.6 | 45.6*
COc1cc(C2C(C#N)=C(N)OC3=C2C(=O)CCC3)c([N+](=O)[O-])cc1OC (stereo not drawn) | 0.3 | -34.4 | 3.5 | 20.7 | -1.0 | 48.0*
CC(=O)Nc1ccc(N2C(C(C)=O)=NN(c3ccc(Cl)cc3)C2c2sccc2C)cc1 (stereo not drawn) | 16.7* | -30.0 | -4.5 | -9.1 | 6.7 | 5.3
COc1ccc(C2CCCN2C(=O)Nc2ccc(Cl)cc2)cc1OC (stereo not drawn) | -9.4 | 18.6 | -1.0 | -3.3 | -2.3 | 6.4
Cc1ccc(N=Cc2sc(O)c3ccccc23)c(C)c1 | -4.1 | 23.4 | 2.3 | -8.8 | -0.7 | 93.0*[fluorescence artefact?]
COC(=O)c1ccc(COC(=O)CCc2nc(-c3ccccc3)c(-c3ccccc3)o2)cc1 | -1.0 | -0.7 | -13.1 | -7.7 | 12.8 | 9.1
CC1(C)CC(=O)C2=C(C1)OC1=C(C(=O)CC(C)(C)C1)C2c1ccc(O)cc1O | 8.0 | -1.4 | -6.0 | -16.7 | 5.5 | 94.2*[fluorescence artefact?]
COc1ccc(NC(=S)NCc2ccco2)c(OC)c1 | 4.7 | -3.3 | -1.6 | -21.4 | 3.7 | 7.1
COc1cc(OC)cc(-c2nc3nc(C)c(CCC(=O)O)c(C)n3n2)c1 | 3.1 | -29.4 | 0.8 | -8.0 | -3.6 | 6.6
CC(=O)Nc1nonc1NC(C)=O | 11.1 | -32.4 | -5.8 | -4.4 | 4.8 | 10.2
CCOC(=O)SC1=N/C(=C\c2ccc(N(C)C)cc2)C(=O)S1 | -5.6 | -90.7 | -6.0 | -24.0 | 8.3 | 101.4*[fluorescence artefact?]
SMILES | EphB4 antag | PLK1 PBD inh | LYP act | PLK1 inh | LYP inh 2 | HIV Rev-RRE inh
COC(=O)C1=C(N)Oc2cc(N(C)C)ccc2C1c1ccccc1OC (stereo not drawn) | 0.7 | -7.7 | 11.6 | -9.4 | -13.7 | 37.1*
CCOC(=O)CSc1nnc(CSc2nc3sc4c(c3c(=O)[nH]2)CCCC4)n1-c1ccccc1 | 0.3 | -13.6 | -11.0 | -7.1 | 7.9 | -0.8
CC(C)NC(=O)c1sc2nc(-c3cccs3)cc(-c3cccs3)c2c1N | 3.9 | -1.9 | -17.7 | -2.1 | 19.6 | 11.4
O=C(Nc1cccnc1)C1COc2ccccc2O1 (stereo not drawn) | 16.4* | -8.5 | 1.5 | -4.8 | 0.3 | 11.8
O=C(Cn1nc(Cc2cccnc2)c2ccccc2c1=O)NCCCN1CCCC1=O | 0.8 | -11.5 | -0.3 | -8.5 | -2.8 | 7.6
Nc1c(C(=O)C2CC2)sc2nc(-c3cccs3)cc(C(F)(F)F)c12 | -3.3 | -10.4 | 8.4 | -30.0 | -5.3 | 107.3*[fluorescence artefact?]
Nc1[nH]nc2nc(N3CCOCC3)nc(-c3ccccc3)c12 | -5.5 | -7.0 | -8.7 | 68.0* | 8.9 | 8.8
COc1ccc(C2CC(c3ccc(Cl)cc3)Nc3nc(NC(=O)c4ccco4)nn32)cc1 (stereo not drawn) | 2.6 | 11.7 | -7.0 | -7.7 | 8.8 | 3.9
O=C(NCCCN1CCCC1=O)NC12CC3CC(CC(C3)C1)C2 | 15.6* | -13.6 | 2.2 | -9.7 | -5.3 | 2.5
Cn1c(=O)c2c(nc(SCCN3CCCCC3)n2Cc2ccccc2)n(C)c1=O | -9.8 | -23.7 | 2.7 | -8.2 | -3.0 | 4.9
CC(=O)Nc1nc2n(n1)C(c1ccc(F)cc1)C=C(c1ccccc1)N2 (stereo not drawn) | -0.7 | 8.1 | 2.1 | -21.0 | -3.5 | 56.3*
CCOC(=O)c1sc(N)c(C#N)c1COC(=O)CNC(=O)c1ccccc1 | 0.0 | -31.6 | 3.9 | -2.0 | -5.3 | 50.7*
COc1cc(/C=C/C(=O)c2c(O)cc(C)oc2=O)cc(OC)c1O | -8.6 | -15.7 | 10.7 | -1.2 | -15.1 | 38.3*
CN(C)CCCNc1ncnc2c1cnn2-c1ccccc1 | 1.3 | 22.9 | -7.0 | 66.7* | 4.8 | 7.5
N=C1N(/N=C/c2ccccc2)C(=Nc2ccccc2)C(=S)N1c1ccccc1 | -2.9 | -2.6 | 13.4 | -7.7 | -13.6 | 5.3
CCn1c(SCC(=O)NCc2ccco2)nnc1-c1c[nH]c2ccccc12 | 8.4 | -12.6 | -4.2 | -8.6 | 3.3 | 4.8
CCCOc1ccccc1NC(=O)c1ccc(N)cc1 | 1.4 | -5.7 | 0.5 | -8.2 | 3.1 | 7.6
O=C(CS(=O)CC(=O)N(CC(=O)NC1CCCC1)c1ccc2c(c1)OCCO2)Nc1ccc(F)cc1 (stereo not drawn) | 8.8 | -5.6 | 0.6 | 12.3 | -3.1 | 0.3
